Source: paper PMC3062473 (ChemMedChem, 2010)

Tests used:
caspase 1 [1] = target: T1, caspase 1 (Homo sapiens, UniProt P29466); assay: Reaction Biology caspase panel; assay type: biochemical
T1 sequence (P29466 120-297 limits assumed): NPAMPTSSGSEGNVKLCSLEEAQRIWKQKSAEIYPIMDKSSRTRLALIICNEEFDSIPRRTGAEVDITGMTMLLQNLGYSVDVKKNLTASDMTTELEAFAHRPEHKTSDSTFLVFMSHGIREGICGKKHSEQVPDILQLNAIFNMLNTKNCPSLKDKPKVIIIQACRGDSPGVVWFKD
T1 sequence (P29466 317-404 limits assumed): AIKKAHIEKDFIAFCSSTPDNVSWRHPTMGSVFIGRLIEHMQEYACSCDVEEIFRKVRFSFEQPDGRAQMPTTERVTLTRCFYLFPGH

Caspase 4 = target: T2, Caspase 4 (Homo sapiens, UniProt P49662); assay: Reaction Biology caspase panel; assay type: biochemical
T2 sequence (P49662 81-270 limits assumed): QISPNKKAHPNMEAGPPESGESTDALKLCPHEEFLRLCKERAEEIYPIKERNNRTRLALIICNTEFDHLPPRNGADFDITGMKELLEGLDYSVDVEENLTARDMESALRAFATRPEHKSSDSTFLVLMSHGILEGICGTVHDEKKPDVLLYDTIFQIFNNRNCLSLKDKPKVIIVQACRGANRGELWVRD
T2 sequence (P49662 290-377 limits assumed): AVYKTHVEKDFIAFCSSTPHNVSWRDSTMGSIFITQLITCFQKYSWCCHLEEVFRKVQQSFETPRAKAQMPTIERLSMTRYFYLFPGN

Caspase 6 = target: T3, Caspase 6 (Homo sapiens, UniProt P55212); assay: Reaction Biology caspase panel; assay type: biochemical
T3 sequence (P55212 24-179 limits assumed): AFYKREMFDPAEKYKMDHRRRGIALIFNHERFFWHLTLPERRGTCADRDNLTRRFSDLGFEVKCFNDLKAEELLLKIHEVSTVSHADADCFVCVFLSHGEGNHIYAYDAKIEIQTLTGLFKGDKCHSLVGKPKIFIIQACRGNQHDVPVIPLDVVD
T3 sequence (P55212 194-293 limits assumed): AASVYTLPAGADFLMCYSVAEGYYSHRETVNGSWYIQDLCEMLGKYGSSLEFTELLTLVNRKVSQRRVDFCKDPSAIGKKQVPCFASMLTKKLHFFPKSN

Pgp = Pgp (Homo sapiens, UniProt P08183); assay: Caco-2 permeability in the presence of verapamil; assay type: in vitro ADME; conditions: Caco-2 control experiment with verapamil
Sequence of Pgp (P08183 whole entry): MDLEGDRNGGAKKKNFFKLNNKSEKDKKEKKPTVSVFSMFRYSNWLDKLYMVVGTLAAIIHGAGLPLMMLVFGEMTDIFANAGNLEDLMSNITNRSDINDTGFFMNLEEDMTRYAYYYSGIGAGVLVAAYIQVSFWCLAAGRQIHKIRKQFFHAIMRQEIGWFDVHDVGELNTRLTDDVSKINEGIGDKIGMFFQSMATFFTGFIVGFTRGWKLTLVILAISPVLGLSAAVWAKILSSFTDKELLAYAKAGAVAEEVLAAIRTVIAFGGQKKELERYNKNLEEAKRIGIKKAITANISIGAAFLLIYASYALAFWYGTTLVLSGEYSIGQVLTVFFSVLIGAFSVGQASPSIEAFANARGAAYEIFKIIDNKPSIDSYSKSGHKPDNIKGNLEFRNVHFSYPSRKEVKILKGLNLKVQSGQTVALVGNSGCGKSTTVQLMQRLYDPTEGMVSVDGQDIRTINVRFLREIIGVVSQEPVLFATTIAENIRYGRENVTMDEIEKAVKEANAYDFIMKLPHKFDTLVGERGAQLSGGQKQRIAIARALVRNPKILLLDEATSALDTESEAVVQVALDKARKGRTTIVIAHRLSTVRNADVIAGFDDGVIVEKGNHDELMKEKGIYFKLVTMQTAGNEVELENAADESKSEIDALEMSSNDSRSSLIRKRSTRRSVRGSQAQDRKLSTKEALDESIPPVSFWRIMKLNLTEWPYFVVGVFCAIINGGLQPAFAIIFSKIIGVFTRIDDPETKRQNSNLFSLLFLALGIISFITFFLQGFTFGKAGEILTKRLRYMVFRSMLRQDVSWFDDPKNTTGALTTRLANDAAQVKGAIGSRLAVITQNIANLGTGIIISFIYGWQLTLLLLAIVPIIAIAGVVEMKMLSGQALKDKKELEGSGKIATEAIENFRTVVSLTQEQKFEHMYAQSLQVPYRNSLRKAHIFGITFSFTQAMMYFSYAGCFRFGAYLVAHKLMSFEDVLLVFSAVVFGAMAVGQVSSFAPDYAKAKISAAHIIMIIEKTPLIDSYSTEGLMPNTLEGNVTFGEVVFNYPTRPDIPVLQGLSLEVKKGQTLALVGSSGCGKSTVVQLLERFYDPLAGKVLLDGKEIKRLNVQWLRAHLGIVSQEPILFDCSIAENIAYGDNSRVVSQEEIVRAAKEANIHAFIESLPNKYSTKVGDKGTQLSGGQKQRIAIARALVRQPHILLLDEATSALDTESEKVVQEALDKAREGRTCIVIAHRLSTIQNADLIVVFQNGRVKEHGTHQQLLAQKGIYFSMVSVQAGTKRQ

[2] = Aqueous degradation study by LCMS over 96 hours; assay type: physicochemical; conditions: for aqueous stability (in words): up to 96 hours
[3] = Plasma protein binding, equilibrium dialysis in 100% plasma; assay type: in vitro ADME, human; conditions: human, plasma (100%)
Caspase 10 = target: T4, Caspase 10 (Homo sapiens, UniProt Q92851); assay: Reaction Biology caspase panel; assay type: biochemical
T4 sequence (Q92851 220-415 limits assumed): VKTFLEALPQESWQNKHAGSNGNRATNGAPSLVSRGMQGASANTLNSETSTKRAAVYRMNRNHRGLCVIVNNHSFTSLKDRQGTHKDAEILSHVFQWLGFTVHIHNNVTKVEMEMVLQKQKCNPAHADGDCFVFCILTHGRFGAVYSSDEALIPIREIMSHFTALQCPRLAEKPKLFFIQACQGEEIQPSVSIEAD
T4 sequence (Q92851 416-521 limits assumed): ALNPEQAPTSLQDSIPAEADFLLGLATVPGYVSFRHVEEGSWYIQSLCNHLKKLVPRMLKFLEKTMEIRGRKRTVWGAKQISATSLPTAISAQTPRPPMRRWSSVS

Caspase 8 = Caspase 8 (Homo sapiens, UniProt Q14790); assay: Reaction Biology caspase panel; assay type: biochemical
Sequence of Caspase 8 (Q14790 217-374 limits assumed): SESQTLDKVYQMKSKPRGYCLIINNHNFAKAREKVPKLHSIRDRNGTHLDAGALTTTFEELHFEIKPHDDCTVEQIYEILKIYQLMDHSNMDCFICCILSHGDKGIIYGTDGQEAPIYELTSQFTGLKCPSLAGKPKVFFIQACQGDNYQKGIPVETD
Sequence of Caspase 8 (Q14790 385-479 limits assumed): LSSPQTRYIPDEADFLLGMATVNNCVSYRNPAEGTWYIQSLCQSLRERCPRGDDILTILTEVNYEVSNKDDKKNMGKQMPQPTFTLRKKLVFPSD

Caspase 5 = target: T5, Caspase 5 (Homo sapiens, UniProt P51878); assay: Reaction Biology caspase panel; assay type: biochemical
T5 sequence (P51878 137-327 limits assumed): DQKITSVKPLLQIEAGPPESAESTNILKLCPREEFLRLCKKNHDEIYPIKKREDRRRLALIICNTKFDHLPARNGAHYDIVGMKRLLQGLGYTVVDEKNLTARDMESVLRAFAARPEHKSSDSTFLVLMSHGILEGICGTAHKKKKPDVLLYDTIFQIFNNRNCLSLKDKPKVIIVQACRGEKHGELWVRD
T5 sequence (P51878 347-434 limits assumed): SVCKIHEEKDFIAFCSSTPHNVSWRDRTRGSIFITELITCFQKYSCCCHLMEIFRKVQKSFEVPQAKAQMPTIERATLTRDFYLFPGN

[4] = Bi-directional Caco-2 permeability; assay type: in vitro ADME; conditions: human
How it was run: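 Contract-lab bidirectional Caco-2 permeability. Run as three separate experiments, each with two separate internal control groups.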

caspase 1 [5] = target: T1, caspase 1; assay: Caspase 1 fluorescence assay, Ac-LEHD-AMC substrate, 2 nM enzyme; assay type: biochemical
How it was run: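 Compound added from DMSO as a 12-point duplicate titration (0.65 pM to 57.5 μM) and preincubated 15 min at RT. Then 5 μM Ac-LEHD-AMC final was added and the initial rate followed 20 min at RT (ex 340/em 450 nm). Percent inhibition was taken against median uninhibited and uncatalyzed controls, with a four-parameter Hill fit.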

Caspase 7 = target: T6, Caspase 7 (Homo sapiens, UniProt P55210); assay: Reaction Biology caspase panel; assay type: biochemical
T6 sequence (P55210 24-198 limits assumed): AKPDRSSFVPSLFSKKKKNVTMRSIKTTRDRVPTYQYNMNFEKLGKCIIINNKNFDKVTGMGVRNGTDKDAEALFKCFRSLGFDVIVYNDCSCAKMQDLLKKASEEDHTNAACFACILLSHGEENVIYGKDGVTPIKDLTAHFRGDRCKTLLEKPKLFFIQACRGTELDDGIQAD
T6 sequence (P55210 207-303 limits assumed): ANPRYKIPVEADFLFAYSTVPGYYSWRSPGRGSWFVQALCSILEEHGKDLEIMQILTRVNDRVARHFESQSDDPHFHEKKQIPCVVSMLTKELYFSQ

Microsomal stability = assay type: in vitro ADME, human; conditions: for microsomal CLint / half-life: human, liver microsomes; for half-life: Microsomal Stability t1/2, human liver microsomes
How it was run: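 Human microsomal stability, profiled by a contract lab alongside internal control compounds. Includes minus-NADPH and minus-compound control incubations.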

Caspase 9 = target: T7, Caspase 9 (Homo sapiens, UniProt P55211); assay: Reaction Biology caspase panel; assay type: biochemical
T7 sequence (P55211 1-315 limits assumed): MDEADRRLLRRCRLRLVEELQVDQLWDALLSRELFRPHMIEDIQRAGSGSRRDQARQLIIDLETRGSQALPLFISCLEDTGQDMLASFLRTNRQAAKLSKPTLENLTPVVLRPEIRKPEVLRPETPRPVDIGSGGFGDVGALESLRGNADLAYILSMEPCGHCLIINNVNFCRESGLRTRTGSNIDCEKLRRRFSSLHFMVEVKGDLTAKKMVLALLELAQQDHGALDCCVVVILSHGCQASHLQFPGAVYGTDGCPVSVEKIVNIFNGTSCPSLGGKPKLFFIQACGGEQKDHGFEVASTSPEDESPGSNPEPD
T7 sequence (P55211 331-416 limits assumed): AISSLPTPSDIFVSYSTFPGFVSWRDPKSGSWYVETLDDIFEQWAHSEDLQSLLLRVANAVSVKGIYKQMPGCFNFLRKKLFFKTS

Caspase 14 = target: T8, Caspase 14 (Homo sapiens, UniProt P31944); assay: Reaction Biology caspase panel; assay type: biochemical
T8 sequence (P31944 6-146 limits assumed): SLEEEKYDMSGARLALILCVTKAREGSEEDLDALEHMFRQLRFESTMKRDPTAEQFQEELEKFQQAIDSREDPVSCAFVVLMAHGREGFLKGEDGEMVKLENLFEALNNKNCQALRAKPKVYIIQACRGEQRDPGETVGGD
T8 sequence (P31944 153-242 limits assumed): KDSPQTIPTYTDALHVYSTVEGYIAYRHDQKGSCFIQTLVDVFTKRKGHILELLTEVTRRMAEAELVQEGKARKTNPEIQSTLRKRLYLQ

Caspase 3 = target: T9, Caspase 3 (Homo sapiens, UniProt P42574); assay: Reaction Biology caspase panel; assay type: biochemical
T9 sequence (P42574 29-175 limits assumed): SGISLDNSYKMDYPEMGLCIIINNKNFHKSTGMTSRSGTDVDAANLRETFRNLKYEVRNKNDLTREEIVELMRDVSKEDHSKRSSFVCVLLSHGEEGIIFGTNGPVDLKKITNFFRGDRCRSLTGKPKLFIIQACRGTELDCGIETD
T9 sequence (P42574 176-277 limits assumed): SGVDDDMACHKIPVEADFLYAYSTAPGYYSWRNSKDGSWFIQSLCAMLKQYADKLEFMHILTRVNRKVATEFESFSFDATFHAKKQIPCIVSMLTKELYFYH

SMILES | IC50 (caspase 1 [1]) [nM] | IC50 (Caspase 4) [nM] | IC50 (Caspase 6) [nM] | substrate for Pgp efflux (Pgp) | aqueous stability (in words) ([2]; acidic (pH 2)) | aqueous stability (in words) ([2]; neutral (pH 7)) | fraction unbound [3] | IC50 (Caspase 10) [nM] | IC50 (Caspase 8) [nM] | IC50 (Caspase 5) [nM] | Papp A→B [4] [×10⁻⁶ cm/s] | Papp B→A [4] [×10⁻⁶ cm/s] | IC50 (caspase 1 [5]) [nM] | IC50 (Caspase 7) [nM] | microsomal CLint (Microsomal stability) [µL/min/mg] | half-life (Microsomal stability) [h] | IC50 (Caspase 9) [nM] | IC50 (Caspase 14) [nM] | IC50 (Caspase 3) [nM] | aqueous stability (in words) ([2]; basic (pH 8)) | other results
CC(C)(C)[C@H](NC(=O)c1ccc(N)c(Cl)c1)C(=O)N1CCC[C@H]1C(=O)N[C@H](C#N)Cc1nnn[nH]1 [Compound 16, (S)-1-((S)-2-(4-amino-3-chlorobenzamido)-3,3-dimethylbutanoyl)-N-((S)-1-cyano-2-(1H-tetrazol-5-yl)ethyl)pyrrolidine-2-carboxamide] | 2.58 | 1380 | > 10000 | – | resistant to degradation | resistant to degradation | 0.243 | > 10000 | > 10000 | 1300 | 0.13 | 0.193 | 20.4 | > 10000 | 9.38 | 2.47 | 91.5 | > 10000 | > 10000 | resistant to degradation | –
CCO[C@@H]1OC(=O)C[C@@H]1NC(=O)[C@@H]1CCCN1C(=O)[C@@H](NC(=O)c1ccc(N)c(Cl)c1)C(C)(C)C [Compound 1, reference compound] | – | – | – | substrates for Pgp efflux | – | moderate degradation | 0.006 | – | – | – | 0.797 | 32.7 | – | – | 0.147 | – | – | – | – | – | degradation ([2]; pH 2, after 3.5 hours): 40%; compound decomposed ([2]; water (pH 7), after 48 hours): over 50%; Microsomal Stability t1/2 (Microsomal stability; human liver microsomes, listed as VX-765): 157.2 h
CC(=O)N[C@@H](CC(=O)O)C(=O)N[C@@H](CCC(=O)O)C(=O)N[C@H](C(=O)N[C@H](C=O)CC(=O)O)C(C)C [Ac-DEVD-CHO, reference compound] | – | – | 122 | – | – | – | – | – | – | – | – | – | – | 3.54 | – | – | – | – | – | – | –

Continued, in another order:

IC50 (caspase 1 [1]) [nM] | IC50 (Caspase 4) [nM] | IC50 (Caspase 6) [nM] | substrate for Pgp efflux (Pgp) | aqueous stability (in words) ([2]; acidic (pH 2)) | aqueous stability (in words) ([2]; neutral (pH 7)) | fraction unbound [3] | IC50 (Caspase 10) [nM] | IC50 (Caspase 8) [nM] | IC50 (Caspase 5) [nM] | Papp A→B [4] [×10⁻⁶ cm/s] | Papp B→A [4] [×10⁻⁶ cm/s] | IC50 (caspase 1 [5]) [nM] | IC50 (Caspase 7) [nM] | microsomal CLint (Microsomal stability) [µL/min/mg] | half-life (Microsomal stability) [h] | IC50 (Caspase 9) [nM] | IC50 (Caspase 14) [nM] | IC50 (Caspase 3) [nM] | aqueous stability (in words) ([2]; basic (pH 8)) | SMILES | other results
43.4 | > 10000 | > 10000 | substrates for Pgp efflux | exceptionally stable | exceptionally stable | 0.071 | > 10000 | > 10000 | 1570 | 0.445 | 9.59 | 145 | > 10000 | 27.4 | 0.845 | 1610 | > 10000 | > 10000 | – | CCOC(=O)C[C@@H](C#N)NC(=O)[C@@H]1CCCN1C(=O)[C@@H](NC(=O)c1ccc(N)c(Cl)c1)C(C)(C)C [Compound 3, (S)-ethyl 3-((S)-1-((S)-2-(4-amino-3-chlorobenzamido)-3,3-dimethylbutanoyl)pyrrolidine-2-carboxamido)-3-cyanopropanoate] | degradation (in words) ([2]; basic (pH 8), after 22 hours): fully degraded; degradation in liver microsomes without NADPH (Microsomal stability; without NADPH as a cofactor): slight degree of degradation
0.023 | 13.8 | > 10000 | – | moderate to good | moderate to good | 0.431 | 89.7 | 25.2 | 3.6 | 0.144 | 0.06 | 0.316 | > 10000 | 10.3 | 2.23 | 2.17 | 801 | > 10000 | exceedingly stable | CC(C)(C)[C@H](NC(=O)c1ccc(N)c(Cl)c1)C(=O)N1CCC[C@H]1C(=O)N[C@H](C#N)CC(=O)O [Compound 4, (S)-3-((S)-1-((S)-2-(4-amino-3-chlorobenzamido)-3,3-dimethylbutanoyl)pyrrolidine-2-carboxamido)-3-cyanopropanoic acid] | degradation ([2]; acidic (pH 2), after 72 hours): 50%; degradation ([2]; neutral (pH 7), after 72 hours): 50%; Ki (caspase 1 [5]): 0.4 nM
